In ChEMBL document CHEMBL3045143, “Role of exogenously supplied ferulic and p-coumaric acids in mimicking the mode of action of acetolactate synthase inhibiting herbicides” (J Agric Food Chem, 2011):
Activity calls are given as the source filed them. The rule behind the calls is not given here.

What was measured:
[1] = test system: Root; test: Induction of ferulic acid accumulation in Pisum sativum (pea) roots at 28 nM added to nutrient medium measured 5 to 15 days post onset of compound treatment by HPLC method; type: functional; conditions: Lathyrus oleraceus
Method in brief: (§1)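 Compound was added to the nutrient solution of 12-day-old pea plants (cv. Snap Sugar Boys), renewed every 3 days at pH 6–7. Leaves or roots were sampled at 0, 1, 3, 7, 10 and 15 days. Values are mean ± standard error, n = 5 single plants. One-way ANOVA with Fisher test versus untreated controls on each day, p < 0.05.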

[2] = test system: Root; test: Induction of DAHPS enzyme expression in Pisum sativum (pea) roots at 28 nM added to nutrient medium measured 5 to 15 days post onset of compound treatment by immunoblot; type: functional; conditions: Lathyrus oleraceus
Method in brief: (§2)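 Roots were taken from pea plants (cv. Snap Sugar Boys) treated via nutrient solution from 12 days old, with the solution renewed every 3 days. Samples were taken at days 3, 7, 10 and 15.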

[3] = test system: Leaf; test: Induction of caffeic acid accumulation in Pisum sativum (pea) leaves at 28 nM added to nutrient medium measured 5 to 15 days post onset of compound treatment by HPLC method; type: functional; conditions: Lathyrus oleraceus; method in brief: as §1
[4] = test system: Pisum sativum; test: Growth inhibition in Pisum sativum (pea) at 28 nM added to nutrient medium measured 22 to 23 days post onset of compound treatment; type: functional, organism-based; conditions: Lathyrus oleraceus
Method in brief: (§3)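 Pea (cv. Snap Sugar Boys) grown hydroponically. Compound added to the nutrient solution at 12 days old. Solution was renewed every 3 days, with pH held between 6 and 7. Plants were followed over the treatment period.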

[5] = test system: Leaf; test: Induction of p-coumaric acid accumulation in Pisum sativum (pea) leaves at 28 nM added to nutrient medium measured 5 to 15 days post onset of compound treatment by HPLC method; type: functional; conditions: Lathyrus oleraceus; method in brief: as §1
[6] = test system: Root; test: Induction of p-coumaric acid accumulation in Pisum sativum (pea) roots at 28 nM added to nutrient medium measured 5 to 15 days post onset of compound treatment by HPLC method; type: functional; conditions: Lathyrus oleraceus; method in brief: as §1
[7] = test system: Leaf; test: Induction of sinapic acid accumulation in Pisum sativum (pea) leaves at 28 nM added to nutrient medium measured 5 to 15 days post onset of compound treatment by HPLC method; type: functional; conditions: Lathyrus oleraceus; method in brief: as §1
[8] = test system: Leaf; test: Induction of ferulic acid accumulation in Pisum sativum (pea) leaves at 28 nM added to nutrient medium measured 5 to 15 days post onset of compound treatment by HPLC method; type: functional; conditions: Lathyrus oleraceus; method in brief: as §1
[9] = test system: Root; test: Induction of caffeic acid accumulation in Pisum sativum (pea) roots at 28 nM added to nutrient medium measured 5 to 15 days post onset of compound treatment by HPLC method; type: functional; conditions: Lathyrus oleraceus; method in brief: as §1
[10] = test system: Root; test: Reduction in sinapic acid accumulation in Pisum sativum (pea) roots at 28 nM added to nutrient medium measured 3 to 10 days post onset of compound treatment by HPLC method; type: functional; conditions: Lathyrus oleraceus; method in brief: as §1
[11] = test system: Root; test: Increase in lignin content in Pisum sativum (pea) roots at 1 mM added to nutrient medium measured 5 to 15 days post onset of compound treatment; type: functional; conditions: Lathyrus oleraceus
Method in brief: (§4)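 Pea (Pisum sativum cv. Snap Sugar Boys) plants were grown in nutrient solution. At 12 days old, 1 mM phenolic acid was added to the solution. The solution was replaced every 3 days and kept at pH 6–7. Samples were collected at 0, 1, 3, 7, 10 and 15 days. Untreated plants were controls. One-way ANOVA with Fisher test, p < 0.05.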

[12] = test system: Pisum sativum; test: Growth inhibition in Pisum sativum (pea) assessed as shoot growth arrest at 1 mM added to nutrient medium measured within 10 days post onset of compound treatment; type: functional, organism-based; conditions: Lathyrus oleraceus; method in brief: as §4
[13] = test system: Root; test: Drug level in Pisum sativum (pea) roots at 1 mM added to nutrient medium measured 5 to 15 days post onset of compound treatment by HPLC method; type: ADME; conditions: lathyrus oleraceus, 1000 µM; method in brief: as §4
[14] = test system: Root; test: Effect on sucrose content in Pisum sativum (pea) roots at 1 mM added to nutrient medium measured 5 to 15 days post onset of compound treatment by capillary electrophoresis method; type: functional; conditions: Lathyrus oleraceus; method in brief: as §4
[15] = test system: Leaf; test: Drug level in Pisum sativum (pea) leaves at 1 mM added to nutrient medium measured 5 to 15 days post onset of compound treatment by HPLC method; type: ADME; conditions: lathyrus oleraceus, 1000 µM; method in brief: as §4
[16] = test system: Root; test: Induction of ADH protein enzyme expression in Pisum sativum (pea) roots at 1 mM added to nutrient medium measured 5 to 15 days post onset of compound treatment by immunoblot; type: functional; conditions: Lathyrus oleraceus; method in brief: as §4
[17] = test system: Pisum sativum; test: Growth inhibition in Pisum sativum (pea) assessed as root elongation arrest at 1 mM added to nutrient medium measured within 1 day post onset of compound treatment; type: functional, organism-based; conditions: Lathyrus oleraceus; method in brief: as §4
[18] = test system: Root; test: Effect on starch content in Pisum sativum (pea) roots at 1 mM added to nutrient medium measured 5 to 15 days post onset of compound treatment by capillary electrophoresis method; type: functional; conditions: Lathyrus oleraceus; method in brief: as §4
[19] = test system: Leaf; test: Increase in quinate content in Pisum sativum (pea) leaves at 1 mM added to nutrient medium measured 5 to 15 days post onset of compound treatment by ion chromatography; type: functional; conditions: Lathyrus oleraceus; method in brief: as §4
[20] = test system: Root; test: Induction of PDC protein expression in Pisum sativum (pea) roots at 1 mM added to nutrient medium measured 5 to 15 days post onset of compound treatment by immunoblot; type: functional; conditions: Lathyrus oleraceus; method in brief: as §4
[21] = test system: Leaf; test: Increase in starch content in Pisum sativum (pea) leaves at 1 mM added to nutrient medium measured 5 to 15 days post onset of compound treatment by capillary electrophoresis method; type: functional; conditions: Lathyrus oleraceus; method in brief: as §4
[22] = test system: Root; test: Reduction in PAL activity in Pisum sativum (pea) roots at 1 MM added to nutrient medium measured 7 days post onset of compound treatment; type: functional; set-up: dose or concentration left out as unconfirmed; conditions: Lathyrus oleraceus; method in brief: as §4
[23] = test system: Root; test: Induction of caffeic acid accumulation in Pisum sativum (pea) roots at 69 uM added to nutrient medium measured 5 to 15 days post onset of compound treatment by HPLC method; type: functional; conditions: Lathyrus oleraceus; method in brief: as §1
[24] = test system: Leaf; test: Induction of p-coumaric acid accumulation in Pisum sativum (pea) leaves at 69 uM added to nutrient medium measured 5 to 15 days post onset of compound treatment by HPLC method; type: functional; conditions: Lathyrus oleraceus; method in brief: as §1
[25] = test system: Leaf; test: Induction of sinapic acid accumulation in Pisum sativum (pea) leaves at 69 uM added to nutrient medium measured 5 to 15 days post onset of compound treatment by HPLC method; type: functional; conditions: Lathyrus oleraceus; method in brief: as §1
[26] = test system: Pisum sativum; test: Growth inhibition in Pisum sativum (pea) at 69 uM added to nutrient medium measured 22 to 23 days post onset of compound treatment; type: functional, organism-based; conditions: Lathyrus oleraceus; method in brief: as §3
[27] = test system: Root; test: Induction of PAL activity in Pisum sativum (pea) roots at 69 uM added to nutrient medium measured 5 to 15 days post onset of compound treatment; type: functional; conditions: Lathyrus oleraceus
Method in brief: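 Roots were taken from 12-day-old pea plants (cv. Snap Sugar Boys) treated via nutrient solution, renewed every 3 days at pH 6–7. For PAL activity, extracts were not filtered on Sephadex G-25. Reaction ran 1 h at 37 °C, then HCl was added and the mixture was centrifuged at 5000g for 5 min.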

[28] = test system: Root; test: Induction of p-coumaric acid accumulation in Pisum sativum (pea) roots at 69 uM added to nutrient medium measured 5 to 15 days post onset of compound treatment by HPLC method; type: functional; conditions: Lathyrus oleraceus; method in brief: as §1
[29] = test system: Root; test: Increase in lignin content in Pisum sativum (pea) roots at 69 uM added to nutrient medium measured 10 days post onset of compound treatment; type: functional; conditions: Lathyrus oleraceus
Method in brief: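 Compound was added to the nutrient solution of 12-day-old pea plants (cv. Snap Sugar Boys). Solution was renewed every 3 days at pH 6–7. Lignin was measured in roots from plants sampled on set days up to day 15.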

[30] = test system: Root; test: Induction of ferulic acid accumulation in Pisum sativum (pea) roots at 69 uM added to nutrient medium measured 5 to 15 days post onset of compound treatment by HPLC method; type: functional; conditions: Lathyrus oleraceus; method in brief: as §1
[31] = test system: Leaf; test: Induction of caffeic acid accumulation in Pisum sativum (pea) leaves at 69 uM added to nutrient medium measured 5 to 15 days post onset of compound treatment by HPLC method; type: functional; conditions: Lathyrus oleraceus; method in brief: as §1
[32] = test system: Root; test: Reduction in sinapic acid accumulation in Pisum sativum (pea) roots at 69 uM added to nutrient medium measured 3 to 10 days post onset of compound treatment by HPLC method; type: functional; conditions: Lathyrus oleraceus; method in brief: as §1
[33] = test system: Leaf; test: Induction of ferulic acid accumulation in Pisum sativum (pea) leaves at 69 uM added to nutrient medium measured 5 to 15 days post onset of compound treatment by HPLC method; type: functional; conditions: Lathyrus oleraceus; method in brief: as §1
[34] = test system: Root; test: Induction of DAHPS enzyme expression in Pisum sativum (pea) roots at 69 uM added to nutrient medium measured 5 to 15 days post onset of compound treatment by immunoblot; type: functional; conditions: Lathyrus oleraceus; method in brief: as §2

Q: With `COc1nc(C)nc(NC(=O)NS(=O)(=O)c2ccccc2Cl)n1` as the molecule, how does the Activity [1] read?
A: Active

Q: What about the Activity [2] of the same molecule?
A: Active

Q: And the Activity [3]?
A: Active

Q: What about the “growth inhibition (GI)” value [4] of the same molecule?
A: Active

Q: And the Activity [5]?
A: Active

Q: What about the Activity [6] of the same molecule?
A: Active

Q: And the Activity [7]?
A: Active

Q: What about the Activity [8] of the same molecule?
A: Active

Q: What about the Activity [9] of the same molecule?
A: Active

Q: And the Activity [10]?
A: Active

Q: What does the source list for `COc1cc(/C=C/C(=O)O)ccc1O` [FERULATE]?
A: Activity [11]: Active; Activity [12]: Active; Drug uptake [13]: Active; Activity [14]: inactive; Drug uptake [15]: Active; Activity [16]: Active; Activity [17]: Active; Activity [18]: inactive; Activity [19]: Active; Activity [20]: Active; Activity [21]: Active; Activity [22]: Active

Q: With `O=C(O)/C=C/c1ccc(O)cc1` [COUMARIC ACID] as the molecule, how does the Activity [12] read?
A: Active

Q: What about the Drug uptake [13] of the same molecule?
A: Active

Q: What about the Activity [14] of the same molecule?
A: inactive

Q: What about the Drug uptake [15] of the same molecule?
A: Active

Q: And the Activity [16]?
A: Active

Q: And the Activity [17]?
A: Active

Q: What about the Activity [18] of the same molecule?
A: inactive

Q: And the Activity [19]?
A: Active

Q: And the Activity [20]?
A: Active

Q: What about the Activity [21] of the same molecule?
A: Active

Q: For `CCc1cnc(C2=NC(C)(C(C)C)C(=O)N2)c(C(=O)O)c1` (centres undefined), which Activity [23] is on record?
A: Active

Q: And the Activity [24]?
A: Active

Q: What about the Activity [25] of the same molecule?
A: Active

Q: And the “growth inhibition (GI)” value [26]?
A: Active

Q: What about the Activity [27] of the same molecule?
A: inactive

Q: And the Activity [28]?
A: Active

Q: And the Activity [29]?
A: Active

Q: And the Activity [30]?
A: Active

Q: And the Activity [31]?
A: Active

Q: And the Activity [32]?
A: Active

Q: And the Activity [33]?
A: Active

Q: And the Activity [34]?
A: Active
